The list is not random: actives were taken first. Their share in the collection is about 2.1%.
GRK2 aptamer HTS: compounds blocking aptamer binding on GRK2 – biochemical, human GRK2, bead flow cytometry, HTS, primary screen; Beta-adrenergic receptor kinase 1 (Homo sapiens), P25098; FAM-aptamer displacement from GRK2; inhibition of aptamer binding, % at 10 µM; hit rate 0.59% among 330,000; AID 488847, 2010;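 active = inhibition of aptamer binding above 40%, roughly 3 SD of noise, on plates passing a quality check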;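 also: median bead fluorescence of bound FAM aptamer so fluorescent compounds give negative values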
DNMT1 inh: human DNMT1 methyltransferase inhibitors, primary screen, biochemical, molecular beacon, fluorescence, HinP1I cleavage, uHTS; inhibition (reported as % activation of signal), % at 10 µM; hit rate 0.83% among 360,000; DNA (cytosine-5)-methyltransferase 1 (Homo sapiens), P26358; in the data active = inhibition above about 50%
Scp1 inh: Scp-1 phosphatase inhibitors, primary screen, biochemical, colorimetric, uHTS. Carboxy-terminal domain RNA polymerase II polypeptide A small phosphatase 1 (Homo …. Recombinant Scp1, phosphopeptide, malachite green phosphate absorbance. inhibition, % at 20 µM. hit rate 0.88% among 340,000. AID 493091, 2011;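 active = inhibition above about 50% at 20 µM, limit read from the data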;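 also: plate controls were DMSO wells with enzyme for no effect and wells lacking enzyme for full effect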
Target sequence (Q9GZU7 76-261 limits assumed): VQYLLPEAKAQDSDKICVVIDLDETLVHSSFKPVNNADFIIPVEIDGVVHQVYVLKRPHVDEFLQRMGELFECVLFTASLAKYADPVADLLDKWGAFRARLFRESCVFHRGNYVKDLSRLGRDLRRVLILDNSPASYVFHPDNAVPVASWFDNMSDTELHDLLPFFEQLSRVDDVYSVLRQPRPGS
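Times: enzyme reaction 45 min at room temperature, colour 5 min, stabilisation 30 min. Material: SCP-1 catalytic fragment, aa 76-261. Medium: Acidic Tris acetate buffer with magnesium and detergent. Signal: colorimetric free-phosphate detection, absorbance 630 nm. Read-out basis: % inhibition of SCP-1 phosphate liberation. Reagent: Phosphorylated 17-residue peptide substrate.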
STEP inh: STEP phosphatase inhibitors, primary screen, biochemical, fluorescence intensity, uHTS | hit rate 0.25% among 360,000 | recombinant STEP, OMFP fluorogenic substrate | inhibition, % at 20 µM | AID 588621, 2011 | Tyrosine-protein phosphatase non-receptor type 5 (Homo sapiens), P54829;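 active = inhibition at 20 µM, scaled per plate between control wells, above about 37%, limit read from the data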;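 also: 0% = DMSO with enzyme and substrate and 100% = substrate only without enzyme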
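medium = Bis-Tris buffer pH 6.0, 2.5 mM DTT, 0.005% Tween 20 | test system = STEP (striatal-enriched tyrosine phosphatase) enzyme, cell-free | measure = normalized % inhibition | compound dosing = 20 µM, 1% DMSO | also added = 25 µM OMFP | schedule = reaction 20 min, ambient temperature | measured by = fluorescence read at 480 nm ex / 540 nm em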
SUMO1-SIM PPI: modulators of SUMO1 protein-protein interactions, primary screen, biochemical, uHTS. Small ubiquitin-related modifier 1 (Homo sapiens), P63165. SUMO1 binding to a labelled peptide, TR-FRET, 1 h. inhibition, % at 20 µM. hit rate 0.33% among 360,000; in the data active = inhibition above about 37%
Target sequence (P63165 whole entry, looked up): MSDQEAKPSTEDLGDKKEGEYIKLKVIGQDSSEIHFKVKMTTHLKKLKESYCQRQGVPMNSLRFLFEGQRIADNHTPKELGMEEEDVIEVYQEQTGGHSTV
LMPTP block: LMPTP phosphatase inhibitors, primary screen, biochemical, fluorescence intensity, uHTS. Low molecular weight phosphotyrosine protein phosphatase (Homo sapiens), P24666. recombinant LMPTP-A, OMFP fluorogenic substrate. inhibition, % at 20 µM. hit rate 0.22% among 360,000. AID 651560, 2012;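 active = compounds that cut the enzyme signal by at least half of the control window in the single-dose screen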;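 also: plate controls were DMSO wells with enzyme plus substrate for no effect and substrate without enzyme for full effect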
Target sequence (P24666 whole entry, looked up): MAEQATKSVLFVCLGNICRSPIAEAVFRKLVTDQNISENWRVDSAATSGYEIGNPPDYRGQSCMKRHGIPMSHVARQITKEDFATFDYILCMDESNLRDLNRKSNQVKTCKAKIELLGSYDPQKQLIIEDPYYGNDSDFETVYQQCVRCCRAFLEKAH
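Material: LMPTP-A; amount: 0.625 nM enzyme; doses: single 20 µM dose; times: reaction 50 min, room temperature, dark; technique: fluorescence intensity of OMFP turnover product; benchmarks: no-enzyme and uninhibited controls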
Scp-1 conf: Scp-1 phosphatase inhibitors, retest, confirmation, biochemical, colorimetric, single concentration; inhibition, % at 20 µM; AID 540281, 2011; recombinant SCP-1 catalytic domain, phosphate release, malachite green absorbance; hit rate 61% among 2,500; shares compounds with Scp1 inh;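 also: plate controls were DMSO with enzyme for no effect and buffer wells lacking enzyme for full effect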
Scp-1 MG ctr: colorimetric readout interference by compounds, confirmation, artefact control for Scp-1 inhibitor project, biochemical, single concentration. apparent inhibition (interference), % at 20 µM. 2,500 tested, under 10 active. Colorimetric interference counterscreen, malachite green absorbance 630 nm. AID 540313, 2011. shares compounds with Scp1 inh;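 also: compounds added after enzyme reaction finished so only phosphate colour detection is probed; plate controls were DMSO wells with completed Scp-1 reaction for no effect and substrate wells lacking enzyme for full effect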
Scp-1 Tm shift: Scp-1 binding by thermal shift, confirmation, orthogonal assay for Scp-1 inhibitor project, biophysical, differential scanning fluorimetry; shares compounds with Scp1 inh; Recombinant SCP1, Sypro Orange thermal shift Tm; thermal shift relative to vanadate control, % at 40 µM; hit rate 25% among 1,500;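 active = substances whose mean melting-temperature shift, as a percentage of the reference inhibitor's shift, reaches about 5.3%, limit read from the data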;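 also: 0% = Tm of DMSO wells and 100% = Tm with sodium orthovanadate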
DNMT1 inh conf: DNMT1 methyltransferase inhibitor retest, confirmation, biochemical, molecular beacon, fluorescence, single concentration; inhibition, % at 10 µM; DNMT1 molecular beacon HinP1I cleavage; AID 602385, 2012; hit rate 8% among 2,300; shares compounds with DNMT1 inh;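 active = average inhibition of at least 30% in the single-concentration confirmation test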
Beacon interf: counter-screen for DNMT1 inhibitors: spectral interference. shares compounds with DNMT1 inh. activation (fluorescence interference), % at 10 µM. DNMT1 molecular beacon spectral interference counterscreen, fluorescence 485/520. hit rate 1% among 2,300;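 active = activation of at least 30% at 10 µM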;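 also: DNMT1 catalytic domain with a HinP1I cleavage step and a FAM/dabcyl DNA beacon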
Starred values were filed as active, the others as inactive.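 The calls were made as follows, unless noted: active = inhibition of at least 30% at 20 µM; inactive = the rest.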

What do the screens show for `CN(C(=O)C1CCN(S(=O)(=O)c2cccs2)CC1)c1ccccc1`?
GRK2 aptamer HTS: 0; DNMT1 inh: -1; Scp1 inh: -7; STEP inh: -5; SUMO1-SIM PPI: -1; LMPTP block: -1

What do the screens show for `CCCSc1nc(C)c(-c2csc(C(C#N)=C3CCCC3)n2)cc1C#N`?
GRK2 aptamer HTS: 0; DNMT1 inh: 92*; Scp1 inh: 57*; STEP inh: 6; SUMO1-SIM PPI: 22; LMPTP block: 16; Scp-1 conf: 60*; Scp-1 MG ctr: -12; Scp-1 Tm shift: 5; DNMT1 inh conf: -1; Beacon interf: -2

Results for Cc1ccc(NC(=O)CC2C(=O)NCCN2C(=O)c2ccc(F)cc2)cc1 (stereo not given) ?
GRK2 aptamer HTS: 0; DNMT1 inh: 1; Scp1 inh: -4; STEP inh: -2; SUMO1-SIM PPI: 2; LMPTP block: -1; Scp-1 conf: -3; Scp-1 MG ctr: -11

Results for NC(=N\N=Cc1ccco1)/C(N)=N/N=Cc1ccco1 ?
DNMT1 inh: 55*; Scp1 inh: 62*; STEP inh: 7; SUMO1-SIM PPI: 2; LMPTP block: 36; Scp-1 conf: 39*; Scp-1 MG ctr: -11; Scp-1 Tm shift: 1; DNMT1 inh conf: 4; Beacon interf: 4

What do the screens show for `COc1ccc2nc(N3C(=O)CNC3=S)sc2c1`?
GRK2 aptamer HTS: 0; DNMT1 inh: -4; Scp1 inh: -7; STEP inh: 0; SUMO1-SIM PPI: 7; LMPTP block: 0

What do the screens show for `O=C(CNS(=O)(=O)c1ccc(Br)cc1Cl)OCC(=O)N1CCCC1=O`?
GRK2 aptamer HTS: 1; DNMT1 inh: 5; Scp1 inh: 3; STEP inh: -1; SUMO1-SIM PPI: 0; LMPTP block: -2; Scp-1 conf: -11; Scp-1 MG ctr: -14

How did COc1ccc(C(=O)NCC(=O)Nc2ccc(-c3ccccc3)cc2)cc1 do in these assays?
GRK2 aptamer HTS: 0; DNMT1 inh: 53*; Scp1 inh: 95*; STEP inh: 12; SUMO1-SIM PPI: 4; LMPTP block: 23; Scp-1 conf: 84*; Scp-1 MG ctr: -8; Scp-1 Tm shift: -20; DNMT1 inh conf: 1; Beacon interf: -4

How did O=C(Nc1nccs1)c1cc(-c2ccco2)nc2ccccc12 do in these assays?
GRK2 aptamer HTS: 1; DNMT1 inh: 55*; Scp1 inh: 50*; STEP inh: -2; SUMO1-SIM PPI: 1; LMPTP block: 21; Scp-1 conf: 60*; Scp-1 MG ctr: -10; Scp-1 Tm shift: 8.6*; DNMT1 inh conf: 16; Beacon interf: -1

How did Cc1ccc(Cl)cc1N1CCN(C(=O)CSc2ccsc2[N+](=O)[O-])CC1 do in these assays?
GRK2 aptamer HTS: 1; DNMT1 inh: 63*; Scp1 inh: 55*; STEP inh: 2; SUMO1-SIM PPI: -6; LMPTP block: 2; Scp-1 conf: 68*; Scp-1 MG ctr: -5; Scp-1 Tm shift: 8.1*; DNMT1 inh conf: 0; Beacon interf: -1

How did Cc1ccc(NC(=O)CCc2nc3sc4c(c3c(=O)[nH]2)CCCC4)nc1 do in these assays?
GRK2 aptamer HTS: 6; DNMT1 inh: 50*; Scp1 inh: 62*; STEP inh: 3; SUMO1-SIM PPI: 21; LMPTP block: 6; Scp-1 conf: 66*; Scp-1 MG ctr: -11; Scp-1 Tm shift: 9.0*; DNMT1 inh conf: 4; Beacon interf: 3

What do the screens show for `O=C(Nc1ccc(C(=O)N2CCCCC2)cc1)C1CC1`?
DNMT1 inh: 3; Scp1 inh: -8; STEP inh: -3; SUMO1-SIM PPI: 5; LMPTP block: -1

Results for COc1cccc(C(=O)N2CCC[C@H]2C(=O)N2CCC[C@H]2C(=O)N[C@@H](C)c2ccccc2)c1 ?
SUMO1-SIM PPI: -3; LMPTP block: -2

Results for CC1CCC2(CC1)NC(=O)N(CC(=O)Nc1sc3c(c1C(N)=O)CCC3)C2=O (stereo not given) ?
GRK2 aptamer HTS: 38; DNMT1 inh: 70*; Scp1 inh: 86*; STEP inh: 21; SUMO1-SIM PPI: 18; LMPTP block: 6; Scp-1 conf: 65*; Scp-1 MG ctr: -11; Scp-1 Tm shift: 12*; DNMT1 inh conf: 5; Beacon interf: -1

Results for NC(=O)Cc1ccc(C(=O)CSc2nnc(-c3ccncc3)n2C2CC2)s1 ?
GRK2 aptamer HTS: 0; DNMT1 inh: 78*; Scp1 inh: 79*; STEP inh: 0; SUMO1-SIM PPI: 15; LMPTP block: 57*; Scp-1 conf: 82*; Scp-1 MG ctr: 5; Scp-1 Tm shift: 7.0*; DNMT1 inh conf: 8; Beacon interf: -1

What do the screens show for `COc1ccc(CCNC(=O)c2cc3ccc(Cl)cc3nc2N)cc1`?
SUMO1-SIM PPI: -4; LMPTP block: 18

What do the screens show for `C[C@H](CO)N1C[C@H](C)[C@@H](CN(C)Cc2ccc(Cl)c(Cl)c2)Oc2c(NC(=O)Cc3ccccc3)cccc2C1=O`?
GRK2 aptamer HTS: 0; DNMT1 inh: -7; Scp1 inh: 0; STEP inh: 0; SUMO1-SIM PPI: 11; LMPTP block: 1

High-throughput results from PubChem.
